Data set [1] has as its system F98. The data set is described as follows: Antitumor activity against rat F98 cells xenografted in Fisher rat assessed as necrotic/apoptotic tumor cells at 5 mg/kg, IT measured after 2 days by MRI analysis. Format: functional, organism-based. The settings on record: time 2.0 day.
For data set [2], the system named is F98. Description: Antitumor activity against rat F98 cells xenografted in Fisher rat assessed as average tumor volume at 5 mg/kg, IT measured after 5 days by MRI analysis. It is filed as functional. The settings on record: time 5 day.
The nature of data set [3]: Toxicity in Fisher rat xenografted with rat F98 cells assessed as animal survival at 5 mg/kg, IT measured for 5 days. Format: organism-based. The settings on record: in vivo, other, 120 h, time 5 day. A digest of the protocol:
(§1)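 F98 glioma cells implanted in rats per an earlier protocol. Tumor volume followed by T₂-weighted MRI (9.4 T, turbo-RARE, TE 33 ms, TR 2500 ms) on days 3, 5, 8, 10, 12 and 15. On day 10 (mean tumor about 325 mm³), compound in PBS was given intratumorally at 5 mg/kg; PBS alone was the control. Survival was plotted as Kaplan-Meier.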

Data set [4] relates to F98. The data set is described as follows: Cytotoxicity against rat F98 cells assessed as cell growth inhibition incubated for 24 hrs by MTT assay. It is filed as functional, cell-based. The settings on record: F98, 24 h. A digest of the protocol: (§2)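 MTT assay (mitochondrial activity). Cells grown at 37 °C, humidified 5% CO2: N13 in RPMI, F98 in DMEM.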
Background: Formazan colour is commonly taken as a measure of viable cells.

Data set [5] in a line: Toxicity in rat assessed as signs of pain administered locally in caudate nucleus of brain measured after 30 days. It is filed as tissue-based. The settings on record: in vivo, other, 720 h, route it, time 30 day. A digest of the protocol:
(§3)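 Non-tumor-bearing rats given a local injection into the caudate nucleus; PBS injected at the same site as control. Brain injury checked by in vivo MRI up to 30 days. Animals watched for external signs of pain or suffering. Survival monitored for 30 days.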

Data set [6] can be described thus: Toxicity in rat assessed as survival rate administered locally in caudate nucleus of brain measured after 30 days relative to control. Format: tissue-based. The conditions noted are these: in vivo, route it, time 30 day. A digest of the protocol:
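Non-tumor-bearing rats received compound by local injection into the caudate nucleus, with PBS injected into the same region as control. Brains were imaged by in vivo MRI (9.4 T) before and 30 days after injection. Animals were watched for signs of pain, and survival over 30 days was plotted as Kaplan-Meier.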

For data set [7], the system named is N13. The data set is described as follows: Cytotoxicity in CM-Dil-labeled mouse N13 cells co-cultured with rat F98 cells assessed as increase in number of mouse N13 cells upto 100 ug/ml measured after 24 hrs by bright-field microscopy. Format: functional, cell-based. The conditions noted are these: dose <= 100.0 µg/ml. A digest of the protocol: (§4)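 Co-culture. N13 cells pre-labelled with the red membrane dye CM-DiI, then seeded together with F98 cells. Cells exposed to 0, 10 or 100 µg/mL for 24 h. Brightfield and fluorescence images taken on a high-content imager. Cell types separated by automatic segmentation on morphology (N13 rounded, F98 elongated) plus label. Cell counts and percentages of each type reported.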

Data set [8] deals with F98. The data set is described as follows: Cytotoxicity in rat F98 cells co-cultured with CM-Dil-labeled mouse N13 cells assessed as decrease in number of rat F98 cells measured after 24 hrs by bright-field microscopy. Format: functional, cell-based. The conditions noted are these: dose <= 100.0 µg/ml. A digest of the protocol: as §4
Data set [9] is described as follows: Toxicity in rat assessed as signs of suffering administered locally in caudate nucleus of brain measured after 30 days. It is filed as tissue-based. The settings on record: in vivo, other, 720 h, route it, time 30 day. A digest of the protocol: as §3
For data set [10], the system named is F98. The data set is described as follows: Cytotoxicity against rat F98 cells assessed as cell viability at 0.4 uM incubated for 24 hrs by MTT assay relative to control. It is filed as functional. The settings on record: read-out: Activity. A digest of the protocol:
as §2

Data set [11] in a line: Cytotoxicity against mouse N13 cells assessed as cell viability at 0.4 uM incubated for 24 hrs by MTT assay relative to control. The settings on record: read-out: Activity. Format: functional. A digest of the protocol:
as §2

Data set [12] deals with N13. Description: Induction of apoptosis in mouse N13 cells assessed as accumulation at sub G0/G1 phase at 100 ug/ml incubated for 24 hrs by flow cytometry. It is filed as functional, cell-based. The conditions noted are these: dose 100.0 µg/ml. A digest of the protocol:
(§5)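 N13 or F98 cells exposed to 100 µg/mL for 24 h, untreated cells as controls. DNA content measured by flow cytometry. The fraction in the sub-G0/1 region taken as apoptotic cells.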
A general note: A flow cytometer gives signals particle by particle.

The nature of data set [13]: Toxicity in Fisher rat xenografted with rat F98 cells assessed as animal survival at 5 mg/kg, IT measured for 16 days. It is filed as organism-based. The settings on record: in vivo, other, 384 h, time 16 day. A digest of the protocol:
as §1

A short description of data set [14]: Toxicity in rat assessed as brain injury administered locally in caudate nucleus of brain measured after 30 days by MRI analysis. Format: tissue-based. The settings on record: in vivo, other, 720 h, route it, time 30 day. A digest of the protocol:
as §3

In data set [15] the test system is F98. Description: Induction of apoptosis in rat F98 cells assessed as accumulation at sub G0/G1 phase at 100 ug/ml incubated for 24 hrs by flow cytometry relative to control. Format: functional. The conditions noted are these: dose 100 µg/ml. A digest of the protocol:
as §5

Data set [16] concerns F98. The data set is described as follows: Antitumor activity against rat F98 cells xenografted in Fisher rat assessed as average tumor volume at 5 mg/kg, IT measured after 2 days by MRI analysis (reference value: 845 mm^3). Format: functional. The conditions noted are these: time 2 day.
A short description of data set [17]: Cytotoxicity against mouse N13 cells assessed as cell viability at 0.34 uM incubated for 24 hrs by MTT assay relative to control. Format: functional. The settings on record: read-out: Activity. A digest of the protocol:
as §2

Data set [18] in a line: Cytotoxicity against mouse N13 cells assessed as cell growth inhibition incubated for 24 hrs by MTT assay. It is filed as functional, cell-based. The conditions noted are these: N13, 24 h. A digest of the protocol: as §2
For data set [19], the system named is F98. Description: Cytotoxicity against rat F98 cells assessed as cell viability at 0.34 uM incubated for 24 hrs by MTT assay relative to control. The settings on record: read-out: Activity. It is filed as functional. A digest of the protocol: as §2
A short description of data set [20]: Cytotoxicity against mouse N13 cells assessed as cell viability at 0.36 uM incubated for 24 hrs by MTT assay relative to control. It is filed as functional. The conditions noted are these: read-out: Activity. A digest of the protocol: as §2
In data set [21] the test system is F98. The data set is described as follows: Cytotoxicity against rat F98 cells assessed as cell viability at 0.36 uM incubated for 24 hrs by MTT assay relative to control. It is filed as functional. The settings on record: read-out: Activity. A digest of the protocol:
as §2

In data set [22] the test system is F98. Description: Cytotoxicity against rat F98 cells assessed as cell viability at 0.5 uM incubated for 24 hrs by MTT assay relative to control. Format: functional. The conditions noted are these: read-out: Activity. A digest of the protocol: as §2
The nature of data set [23]: Cytotoxicity against mouse N13 cells assessed as cell viability at 0.5 uM incubated for 24 hrs by MTT assay relative to control. It is filed as functional. The conditions noted are these: read-out: Activity. A digest of the protocol:
as §2

In data set [24] the test system is F98. Description: Cytotoxicity against rat F98 cells assessed as cell viability at 0.31 uM incubated for 24 hrs by MTT assay relative to control. The settings on record: read-out: Activity. It is filed as functional. A digest of the protocol: as §2
The nature of data set [25]: Cytotoxicity against mouse N13 cells assessed as cell viability at 0.31 uM incubated for 24 hrs by MTT assay relative to control. It is filed as functional. The conditions noted are these: read-out: Activity. A digest of the protocol: as §2
Data set [26] is described as follows: Cytotoxicity against mouse N13 cells assessed as cell viability at 0.28 uM incubated for 24 hrs by MTT assay relative to control. It is filed as functional. The conditions noted are these: read-out: Activity. A digest of the protocol:
as §2

Data set [27] deals with F98. Description: Cytotoxicity against rat F98 cells assessed as cell viability at 0.28 uM incubated for 24 hrs by MTT assay relative to control. Format: functional. The settings on record: read-out: Activity. A digest of the protocol:
as §2

Calls of active or inactive are those of the source. The calls are words filed in the database; no cut-off is given here.

Take `CCOC(=O)C[C@H](N)c1ccccc1O.Cl`: the outcome with F98 [1] and with N13 [7] was Active. The Activity in the data set with F98 [2] was 815 mm3; in data set [3] it was “Non-Toxic”; in data set [5], “Non-Toxic”; in the data set with F98 [8], “Dose-Dependent Effect”; in [9], “Non-Toxic”; in [13], “Non-Toxic”. In addition, the Activity result in data set [14] is reported as “Non-Toxic”; in the data set with F98 [15], 42%; in the data set on F98 [16], 370 mm3. Also, in the data set with F98 [4], the IC50 (commonly the concentration at which inhibition is half-maximal) stood at 140 µM. Further, the survival at 720 h in data set [6] came to 100%. In addition, the viability at 0.4 µM amounted to 60% in the data set on F98 [10] and 0% in [11]. Besides, in the data set on N13 [12], the result was inactive.
Regarding `CCOC(=O)C[C@H](N)c1cc([N+](=O)[O-])ccc1O`, the values for the IC50 (with F98 [4]; in data set [18]) were 1140 µM and 660 µM, respectively. For the same molecule, the viability at 0.34 µM in data set [17] is 30%; in the data set on F98 [19], 20%.
With `CCOC(=O)C[C@H](N)c1cc(OC)ccc1O`, the viability at 0.36 µM in [20] was determined as 70%; in the data set on F98 [21], 5%. Also, the IC50 in [18] was determined as 40 µM.
Take `N[C@H]1CC(=O)Oc2ccccc21`: the values for the viability at 0.5 µM (in the data set with F98 [22]; in [23]) were 55% and 15%, respectively. Moreover, the IC50 was 480 µM with F98 [4] and 1570 µM in data set [18].
Consider `CCOC(=O)C[C@H](N)c1ccc(OC)cc1O`, for which the results for the viability at 0.36 µM (in data set [20]; in the data set on F98 [21]) were 55% and 45%, respectively. The IC50 is 470 µM in the data set with F98 [4] and 340 µM in [18].
For `CCOC(=O)C[C@H](N)c1cc(Br)ccc1O`, the IC50 in the data set on F98 [4] came to 210 µM; in data set [18] it was 500 µM. In addition, the viability at 0.31 µM came out at 60% with F98 [24] and 40% in data set [25].
As to `CCOC(=O)C[C@@H](N)c1ccccc1O`, the IC50 is 780 µM in the data set with F98 [4] and 450 µM in [18]. Also, the viability at 0.4 µM in the data set with F98 [10] was 35%; in data set [11] it was 40%.
As for `CCOC(=O)C[C@H](N)c1cc(Br)cc(OC)c1O`, the IC50 in the data set on F98 [4] was determined as 170 µM; in data set [18], 220 µM. Moreover, the viability at 0.28 µM (in data set [26]; with F98 [27]) was 60% in each case.

The values are drawn from ChEMBL document CHEMBL5352420, “Enantioselective synthesis of 4-amino-3,4-dihydrocoumarins and their non-cyclic hydroxyester precursors: Biological evaluation for the treatment of glioblastoma multiforme” (Eur J Med Chem, 2022).
